ChEMBL document CHEMBL1126888, “Peptide alpha-keto ester, alpha-keto amide, and alpha-keto acid inhibitors of calpains and other cysteine proteases” (J Med Chem, 1993)
pIC50, pKi: −log10 of the molar value.

Key:
Cathepsin B = Cathepsin B (Bos taurus, UniProt P07688); assay: Inhibition of alpha-keto esters towards cathepsin B at pH 5.2
Procedure, shortened: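 Bovine cathepsin B in 20 mM sodium acetate pH 5.2, 0.5 mM dithiothreitol, 2% DMSO. Substrate Bz-Phe-Val-Arg-p-nitroanilide; p-nitroaniline release followed at 405 nm. Ki reported.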

Calpain 1 = Calpain 1 (Homo sapiens, UniProt P07384); assay: Inhibitory activity of alpha-keto esters towards calpain 1 at pH 8.0.; format: protein-complex assay
Procedure, shortened: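 Calpain I purified from human erythrocytes; calpain II from rabbit muscle. Buffer: 25 mM Tris pH 8.0, 1 mM β-mercaptoethanol, 10 mM CaCl2, up to 5% DMSO. Substrate: Suc-Leu-Tyr-AMC at 1–3 mM, 70 nM final enzyme, started with enzyme. AMC fluorescence read at ex 380 / em 460 nm. Initial rates taken at 30–60 s at room temperature, with five or more inhibitor levels and two substrate levels. Ki from Dixon plots, triplicates.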

Papain = molecular target: T1, Papain (Carica papaya, UniProt P00784); assay: Inhibitory activity of alpha-ketoesters towards papain at pH 6.0
T1 sequence (P00784 whole entry): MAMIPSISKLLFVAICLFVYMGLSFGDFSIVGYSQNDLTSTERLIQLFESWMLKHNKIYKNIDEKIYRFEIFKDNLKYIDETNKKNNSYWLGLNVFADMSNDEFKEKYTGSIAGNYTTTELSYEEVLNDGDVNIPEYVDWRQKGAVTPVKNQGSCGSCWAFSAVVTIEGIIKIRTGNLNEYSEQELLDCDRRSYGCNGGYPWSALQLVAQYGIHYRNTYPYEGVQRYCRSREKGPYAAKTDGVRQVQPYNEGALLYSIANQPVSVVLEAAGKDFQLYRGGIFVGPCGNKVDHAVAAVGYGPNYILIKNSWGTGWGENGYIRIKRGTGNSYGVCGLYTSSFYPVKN
Procedure, shortened: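 Papain in 100 mM K3PO4, 1 mM EDTA, 2.5 mM cysteine, pH 6.0, 2% DMSO. Substrate Bz-Arg-p-nitroanilide; p-nitroaniline release read at 405 nm. Ki reported.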

Rattus norvegicus = organism: Rattus norvegicus; assay: Inhibitory potency against rat platelet membrane permeability at pH 7.35; format: functional
Procedure, shortened: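 Rat platelets from cardiac-puncture blood (citrate-EDTA), gel-filtered in HEPES-Tyrode's pH 7.35, at 10^7/mL. Preincubated 5 min at room temperature with inhibitor from DMSO stocks (2% DMSO), then given 1 μM A23187 plus 2 mM Ca for 5 min. Pellets run on SDS-PAGE and western blotted for spectrin. Densitometry of the 150/155-kDa breakdown doublet gives IC50.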

Chain of Calpain 1 (P04632 whole entry): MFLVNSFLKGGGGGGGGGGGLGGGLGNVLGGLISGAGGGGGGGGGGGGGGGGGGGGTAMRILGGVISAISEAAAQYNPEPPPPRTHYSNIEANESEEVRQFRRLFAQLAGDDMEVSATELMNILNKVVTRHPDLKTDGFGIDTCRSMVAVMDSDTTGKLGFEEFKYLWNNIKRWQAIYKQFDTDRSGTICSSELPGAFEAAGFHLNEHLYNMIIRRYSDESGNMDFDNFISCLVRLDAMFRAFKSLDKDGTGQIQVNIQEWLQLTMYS
Chain of Calpain 1 (P07384 whole entry): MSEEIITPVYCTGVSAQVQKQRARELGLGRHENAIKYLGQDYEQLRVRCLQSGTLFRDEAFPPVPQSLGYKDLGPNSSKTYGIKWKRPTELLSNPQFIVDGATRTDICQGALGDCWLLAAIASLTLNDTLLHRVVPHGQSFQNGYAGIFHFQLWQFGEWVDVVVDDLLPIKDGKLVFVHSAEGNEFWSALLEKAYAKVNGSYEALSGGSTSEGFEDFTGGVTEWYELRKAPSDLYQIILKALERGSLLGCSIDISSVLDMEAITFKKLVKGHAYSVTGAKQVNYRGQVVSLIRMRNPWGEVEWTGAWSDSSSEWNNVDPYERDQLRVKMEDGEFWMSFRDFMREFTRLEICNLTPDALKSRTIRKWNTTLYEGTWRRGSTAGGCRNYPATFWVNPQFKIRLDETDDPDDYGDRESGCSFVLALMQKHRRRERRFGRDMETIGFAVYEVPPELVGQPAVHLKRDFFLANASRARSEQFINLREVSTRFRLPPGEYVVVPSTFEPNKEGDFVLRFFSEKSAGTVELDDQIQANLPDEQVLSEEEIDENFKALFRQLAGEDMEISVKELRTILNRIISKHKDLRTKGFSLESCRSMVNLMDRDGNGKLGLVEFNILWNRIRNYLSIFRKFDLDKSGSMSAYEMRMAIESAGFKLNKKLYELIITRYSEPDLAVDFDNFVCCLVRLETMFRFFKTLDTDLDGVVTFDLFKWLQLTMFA

SMILES	pKi (Cathepsin B)	pKi (Calpain 1)	pKi (Papain)	pIC50 (Rattus norvegicus)
CCOC(=O)C(=O)C(CC)NC(=O)C(CC(C)C)NC(=O)CCCCc1ccccc1 (configuration not stated)	5.12			
CCOC(=O)C(=O)C(CC)NC(=O)C(CC(C)C)NS(=O)(=O)c1ccc2ccccc2c1 (configuration not stated)	4.72			
CCC(NC(=O)C(CC(C)C)NC(=O)OCc1ccccc1)C(=O)C(=O)NCC(C)c1ccccc1 (configuration not stated)		6.49		4.57
CCCCC(NC(=O)C(CC(C)C)NC(=O)OCc1ccccc1)C(=O)C(=O)OCC (configuration not stated)	4.70	5.15	3.72	3.82
CCCCCCCNC(=O)C(=O)C(CC)NC(=O)C(CC(C)C)NC(=O)OCc1ccccc1 (configuration not stated)	4.85	7.02		
COC(=O)C(=O)C(Cc1ccccc1)NC(=O)C(CC(C)C)NC(=O)OCc1ccccc1 (configuration not stated)	< 4.00			
CC(C)CC(NC(=O)OCc1ccccc1)C(=O)NC(Cc1ccccc1)C(=O)C(N)=O (configuration not stated)	4.49	6.00		
CCCNC(=O)C(=O)C(CC)NC(=O)C(CC(C)C)NC(=O)OCc1ccccc1 (configuration not stated)	5.10			4.15
CCN(CC)C(=O)C(=O)C(Cc1ccccc1)NC(=O)C(CC(C)C)NC(=O)OCc1ccccc1 (configuration not stated)		4.12		
CCOC(=O)C(=O)C(Cc1ccc(Cl)cc1)NC(=O)C(CC(C)C)NC(=O)OCc1ccccc1 (configuration not stated)	4.30	> 5.40	3.82	
CCOC(=O)C(=O)C(CCSC)NC(=O)C(CC(C)C)NC(=O)OCc1ccccc1 (configuration not stated)	4.26	6.00	3.85	
CCCCOC(=O)C(=O)C(Cc1ccccc1)NC(=O)C(CC(C)C)NC(=O)OCc1ccccc1 (configuration not stated)	4.82	5.30	4.82	
CCC(NC(=O)C(CC(C)C)NC(=O)OCc1ccccc1)C(=O)C(=O)OC (configuration not stated)	4.77			3.55
CCOC(=O)C(=O)C(CC)NC(=O)C(CC(C)C)NC(=O)C(c1ccccc1)c1ccccc1 (configuration not stated)		7.00		< 4.00
CCOC(=O)C(=O)C(CC)NC(=O)C(CC(C)C)NC(=O)CCc1ccccc1 (configuration not stated)	4.64	4.40		4.70
CCCC(NC(=O)C(CC(C)C)NC(=O)OCc1ccccc1)C(=O)C(N)=O (configuration not stated)		7.16		
CCC(NC(=O)C(CC(C)C)NC(=O)OCc1ccccc1)C(=O)C(=O)NCC1CCCCC1 (configuration not stated)		6.17		4.18
CCCC(NC(=O)C(CC(C)C)NC(=O)OCc1ccccc1)C(=O)C(=O)OCC (configuration not stated)	4.60	5.85	3.82	4.00

SMILES	pKi (Cathepsin B)	pKi (Calpain 1)	pKi (Papain)	pIC50 (Rattus norvegicus)
CCOC(=O)C(=O)C(CC)NC(=O)C(CC(C)C)NC(=O)OCc1ccccc1 (configuration not stated)	4.52	5.35	3.66	3.52
CCOC(=O)C(=O)C(CC)NC(=O)C(CC(C)C)NC(=O)CCCc1ccccc1 (configuration not stated)	4.64			4.70
CCC(=O)C(=O)[C@H](CC)NC(=O)[C@H](CC(C)C)NC(=O)[C@H](CC(C)C)NC(=O)OCc1ccccc1	4.66	5.74		4.40
CCOC(=O)C(=O)[C@H](Cc1ccccc1)NC(=O)[C@H](CC(C)C)NC(=O)[C@H](CC(C)C)NC(=O)OCc1ccccc1	4.38	5.85	4.82	
CCOC(=O)C(=O)[C@H](CC)NC(=O)[C@H](CC(C)C)NC(=O)[C@H](CC(C)C)NS(=O)(=O)c1ccc(C)cc1	4.16	4.48		4.52
CCOC(=O)C(=O)[C@H](CC)NC(=O)[C@H](CC(C)C)NC(=O)[C@H](CC(C)C)NS(=O)(=O)c1ccc2ccccc2c1	4.60	4.80		4.00
CCOC(=O)C(=O)[C@H](CC)NC(=O)[C@H](CC(C)C)NC(=O)[C@H](CC(C)C)NC(=O)c1ccc2ccccc2c1		5.89		4.11
CC(C)CC(NC(=O)OCc1ccccc1)C(=O)NC(Cc1ccccc1)C(=O)C(=O)OCc1ccccc1 (configuration not stated)	4.35	5.47	4.35	
CCC(NC(=O)C(CC(C)C)NC(=O)OCc1ccccc1)C(=O)C(=O)N(CC)CC (configuration not stated)	3.57			
CCCCCCCCCNC(=O)C(=O)C(CC)NC(=O)C(CC(C)C)NC(=O)OCc1ccccc1 (configuration not stated)	3.82	6.92		
CCOC(=O)C(=O)C(CC)NC(=O)C(CC(C)C)NC(=O)C(CC)Oc1ccccc1 (configuration not stated)	4.85	4.70		4.66
CC(C)CC(NC(=O)OCc1ccccc1)C(=O)NC(Cc1ccccc1)C(=O)C(=O)NCCc1ccccc1 (configuration not stated)	5.03	7.28	4.00	4.00
CCOC(=O)C(=O)C(CC)NC(=O)C(CC(C)C)NC(=O)CCC(C)Cc1ccccc1 (configuration not stated)	4.62			
CCC(NC(=O)C(CC(C)C)NC(=O)OCc1ccccc1)C(=O)C(=O)N(CC)Cc1ccccc1 (configuration not stated)	< 3.40			
CCOC(=O)C(=O)C(Cc1ccccc1)NC(=O)C(CC(C)C)NC(=O)OCc1ccccc1 (configuration not stated)	3.47	5.74	4.12	3.70
CCNC(=O)C(=O)C(Cc1ccccc1)NC(=O)C(CC(C)C)NC(=O)OCc1ccccc1 (configuration not stated)	5.22	6.70	4.35	4.66
CCC(NC(=O)C(CC(C)C)NC(=O)OCc1ccccc1)C(=O)C(=O)N(Cc1ccccc1)Cc1ccccc1 (configuration not stated)	4.51	< 5.30		
CCCCNC(=O)C(=O)C(CC)NC(=O)C(CC(C)C)NC(=O)OCc1ccccc1 (configuration not stated)	4.89	6.70	4.03	4.46

More lines, now with the values ahead:

pKi (Cathepsin B)	pKi (Calpain 1)	pKi (Papain)	pIC50 (Rattus norvegicus)	SMILES
5.40	5.02	4.40	4.00	CCC(NC(=O)C(CC(C)C)NC(=O)OCc1ccccc1)C(=O)C(=O)OCc1ccccc1 (configuration not stated)
5.92	6.49			CCC(NC(=O)C(CC(C)C)NC(=O)OCc1ccccc1)C(=O)C(=O)NCCCCc1ccccc1 (configuration not stated)
5.40	5.40		4.55	CCC(NC(=O)C(CC(C)C)NC(=O)OCc1ccccc1)C(=O)C(=O)NCC(C)C (configuration not stated)
5.30				CCCCCCCCCCNC(=O)C(=O)C(CC)NC(=O)C(CC(C)C)NC(=O)OCc1ccccc1 (configuration not stated)
6.40			< 3.52	CCOC(=O)C(=O)C(CC)NC(=O)C(CC(C)C)NC(=O)OCC(C)C (configuration not stated)
6.30	5.70			CCC(C)NC(=O)C(=O)C(CC)NC(=O)C(CC(C)C)NC(=O)OCc1ccccc1 (configuration not stated)
5.52	4.82		4.51	CCCNC(=O)C(=O)C(Cc1ccccc1)NC(=O)C(CC(C)C)NC(=O)OCc1ccccc1 (configuration not stated)
5.48	6.68		4.40	CCCC(NC(=O)C(CC(C)C)NC(=O)OCc1ccccc1)C(=O)C(=O)NCC (configuration not stated)
5.35	8.07	5.15	4.00	CC(C)CC(NC(=O)OCc1ccccc1)C(=O)NC(Cc1ccccc1)C(=O)C(=O)O (configuration not stated)
5.89	6.70	4.42	4.30	CCC(NC(=O)C(CC(C)C)NC(=O)OCc1ccccc1)C(=O)C(=O)NCCc1ccccc1 (configuration not stated)
5.89	6.70	4.42	4.30	CCC(NC(=O)C(CC(C)C)NC(=O)OCc1ccccc1)C(=O)C(=O)NCc1ccccc1 (configuration not stated)
5.82	7.12	4.87	4.00	CCC(NC(=O)C(CC(C)C)NC(=O)OCc1ccccc1)C(=O)C(=O)O (configuration not stated)
6.70	6.10		4.00	CCC(NC(=O)C(CC(C)C)NC(=O)OCc1ccccc1)C(=O)C(=O)NCCCc1ccccc1 (configuration not stated)
5.62	6.60	4.03	4.00	CCNC(=O)C(=O)C(CC)NC(=O)C(CC(C)C)NC(=O)OCc1ccccc1 (configuration not stated)
5.59	6.49		3.70	CCCCCCCCNC(=O)C(=O)C(CC)NC(=O)C(CC(C)C)NC(=O)OCc1ccccc1 (configuration not stated)
5.47	6.55	3.72	4.05	CCC(NC(=O)C(CC(C)C)NC(=O)OCc1ccccc1)C(=O)C(N)=O (configuration not stated)
5.52	6.80			CCC(NC(=O)C(CC(C)C)NC(=O)OCc1ccccc1)C(=O)C(=O)NCC(c1ccccc1)c1ccccc1 (configuration not stated)
5.40	5.74	5.00	4.55	CCCCOC(=O)C(=O)C(CC)NC(=O)C(CC(C)C)NC(=O)OCc1ccccc1 (configuration not stated)
5.34			< 3.52	CC(C)CC(NC(=O)OCc1ccccc1)C(=O)NC(Cc1ccccc1)C(=O)C(=O)NCc1ccccc1 (configuration not stated)
5.52	6.30		4.42	CCCCNC(=O)C(=O)C(Cc1ccccc1)NC(=O)C(CC(C)C)NC(=O)OCc1ccccc1 (configuration not stated)
5.40	7.10		4.66	CC(C)CNC(=O)C(=O)C(Cc1ccccc1)NC(=O)C(CC(C)C)NC(=O)OCc1ccccc1 (configuration not stated)
